Laboratory results: ChEMBL document CHEMBL3813689, “Discovery of Potent Benzofuran-Derived Diapophytoene Desaturase (CrtN) Inhibitors with Enhanced Oral Bioavailability for the Treatment of Methicillin-Resistant Staphylococcus aureus (MRSA) Infections” (J Med Chem, 2016)
The source made the active and inactive calls. The calls are words filed in the database; no cut-off is given here.

How the values were obtained:
Trichophyton verrucosum = assay: Antifungal activity against Trichophyton verrucosum measured after 7 days by serial dilution method; format: functional
In short: (§1)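 Broth serial dilution MIC per NCCLS in RPMI 1640 buffered with 0.165 M MOPS; compounds in DMSO diluted in medium. Dermatophytes incubated at 28 °C, read at 7 days. MIC taken as lowest concentration giving ≥80% growth inhibition versus control (turbidity).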

Staphylococcus aureus [1] = assay: Sensitization of Staphylococcus aureus Newman to H2O2 assessed as bacterial survival at 1 uM measured after 24 hrs (reference value: 36.2%); format: functional
Staphylococcus aureus [2] = assay: Sensitization of methicillin-resistant Staphylococcus aureus Mu50 to H2O2 assessed as bacterial survival at 1 uM measured after 24 hrs (reference value: 25.3%); format: functional; settings: Mu50, 24 h
[3] = Aqueous solubility of the compound by HPLC method; format: physicochemical
In short: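 Calibration with standards at 50, 100, 200, 400 and 800 µg/mL in methanol (peak area vs concentration). 10 mg solid stirred in 1 mL pure water for 24 h, more added if still clear; syringe-filtered, 10 µL injected; solubility read from calibration curve.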

Staphylococcus aureus [4] = assay: Suppression in growth of Staphylococcus aureus Newman at 0.2 mM measured after overnight incubation by spectrophotometric method; format: organism-based; settings: in vitro, 200 µM
In short: (§2)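 Compound from 20 mM DMSO stock diluted in TSB to final 0.2 or 0.05 mM; DMSO growth controls; paraffin overlay. Overnight cultures inoculated to final OD600 ≈ 0.05; incubated at 37 °C overnight with OD600 read every 30 min.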

Staphylococcus aureus [5] = assay: Suppression in growth of methicillin-resistant Staphylococcus aureus USA400 MW2 at 0.05 mM measured after overnight incubation by spectrophotometric method; format: organism-based; settings: 50 µM; in short: as §2
Staphylococcus aureus [6] = assay: Suppression in growth of methicillin-resistant Staphylococcus aureus USA300 LAC at 0.2 mM measured after overnight incubation by spectrophotometric method; format: organism-based; settings: 200 µM; in short: as §2
Staphylococcus aureus [7] = assay: Suppression in survival of Staphylococcus aureus Newman at 0.2 mM measured after overnight incubation by spectrophotometric method; format: ADME, organism-based; settings: 200 µM; in short: as §2
Staphylococcus aureus [8] = assay: Suppression in survival of methicillin-resistant Staphylococcus aureus USA400 MW2 at 0.05 mM measured after overnight incubation by spectrophotometric method; format: ADME, organism-based; settings: 50 µM; in short: as §2
Staphylococcus aureus [9] = assay: Suppression in survival of methicillin-resistant Staphylococcus aureus Mu50 at 0.05 mM measured after overnight incubation by spectrophotometric method; format: ADME, organism-based; settings: 50 µM; in short: as §2
Staphylococcus aureus [10] = assay: Sensitization of Staphylococcus aureus USA300 LAC to immune clearance in human whole blood assessed as reduction in bacterial survival at 1 uM […] relative to control; format: functional
Staphylococcus aureus [11] = assay: Sensitization of methicillin-resistant Staphylococcus aureus Mu50 to immune clearance in human whole blood assessed as reduction in bacterial survival at 1 uM measured after 24 hrs relative to control; format: functional
In short: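 Overnight cultures spun down and resuspended in sterile PBS at 1 × 10^7 CFU/mL. 40 µL mixed with 360 µL fresh whole blood from a healthy human volunteer, giving 1 × 10^6 CFU/mL. Incubated 6 h at 37 °C. Surviving CFU counted by plating dilutions on TSA.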

Staphylococcus aureus [12] = assay: Sensitization of Staphylococcus aureus Newman to H2O2 assessed as reduction in bacterial survival at 1 uM measured after 24 hrs relative to control; format: functional
In short: (§3)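 Strains grown 24 h in TSB with or without inhibitor, washed twice in PBS, then diluted to 4 × 10^6 CFU per 250 µL reaction. H2O2 added to a final 1.5%. Tubes sealed and held 30 min at 37 °C. Reaction stopped with 1000 U/mL catalase. Survivors counted as CFU by serial dilution on TSA plates and compared with untreated (mock) bacteria.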

Staphylococcus aureus [13] = assay: Sensitization of methicillin-resistant Staphylococcus aureus USA300 LAC to H2O2 assessed as reduction in bacterial survival at 1 uM measured after 24 hrs relative to control; format: functional; in short: as §3
Staphylococcus aureus [14] = assay: Sensitization of methicillin-resistant Staphylococcus aureus Mu50 to H2O2 assessed as reduction in bacterial survival at 1 uM measured after 24 hrs relative to control; format: functional; in short: as §3
Staphylococcus aureus [15] = assay: Antibacterial activity against Staphylococcus aureus Newman infected Balb/c mouse assessed as reduction of bacterial survival in kidney at 5.2 mg, ip bid administered for 4.5 days followed by bacterial infection measured after 5 days; format: functional
In short: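 Female BALB/c mice, 6–8 weeks, dosed ip with compound in sterile water once and every 12 h for 108 h; water vehicle controls. Challenged 12 h after first dose with 1 × 10^7 CFU Newman by retro-orbital injection. Kidneys and hearts homogenised in PBS/0.1% Triton X-100 and plated on TSA for CFU. n = 13 mice; two-tailed Mann-Whitney.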

Staphylococcus aureus [16] = assay: Antibacterial activity against Staphylococcus aureus USA400 MW2 infected Balb/c mouse assessed as reduction of bacterial survival in liver at 1.3 mg, ip bid administered for 4.5 days followed by bacterial infection measured after 5 days; format: functional
In short: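 Female BALB/c mice, 6–8 weeks. Compound in sterile water ip once and every 12 h for 108 h, total 50 or 200 mg/kg; water controls. Infected 12 h after first dose with 4 × 10^7 CFU USA400 MW2 (100 µL). Killed 5 days post infection; liver or kidney CFU counted on TSA after homogenising in PBS/0.1% Triton X-100. n = 13; two-tailed Mann-Whitney.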

[17] = Volume of distribution at steady state in Sprague-Dawley rat at 5 mg/kg, iv administered as single dose; format: ADME, organism-based; settings: in vivo, read-out: Vdss
In short: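 Male SD rats, 3 per group, single iv 5 mg/kg or oral 10 mg/kg. Blood sampled 0.083 (iv only), 0.25, 0.5, 1, 2, 4, 6, 8, 24 h postdose; plasma separated at 4 °C, stored −80 °C, analysed within 1 week. Parameters from plasma concentration-time data; F from dose-normalized AUC, oral vs iv.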

[18] = test system: Trichophyton mentagrophytes; assay: Antifungal activity against Trichophyton mentagrophytes measured after 7 days by serial dilution method; format: functional; in short: as §1
[19] = molecular target: T1, 4,4'-diapophytoene desaturase (4,4'-diaponeurosporene-forming) (Staphylococcus aureus (strain Newman)) (UniProt O07855); settings: Staphylococcus aureus subsp. aureus str. Newman; 1 uM
T1 sequence (whole entry): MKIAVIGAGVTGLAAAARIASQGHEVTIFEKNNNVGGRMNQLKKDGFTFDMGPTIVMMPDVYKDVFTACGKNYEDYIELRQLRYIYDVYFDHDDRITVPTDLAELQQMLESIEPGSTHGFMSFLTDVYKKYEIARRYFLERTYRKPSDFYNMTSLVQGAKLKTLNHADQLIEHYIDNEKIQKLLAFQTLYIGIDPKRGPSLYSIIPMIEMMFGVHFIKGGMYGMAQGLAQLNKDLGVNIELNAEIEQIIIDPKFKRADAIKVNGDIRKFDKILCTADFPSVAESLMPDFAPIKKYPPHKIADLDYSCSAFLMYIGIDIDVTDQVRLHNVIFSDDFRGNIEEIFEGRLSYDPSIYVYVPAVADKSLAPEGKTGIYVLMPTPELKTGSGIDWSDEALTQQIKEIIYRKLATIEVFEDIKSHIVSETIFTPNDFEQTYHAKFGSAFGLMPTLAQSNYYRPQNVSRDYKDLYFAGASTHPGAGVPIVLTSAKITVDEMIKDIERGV

For `CN(C/C=C/c1ccc(C(F)(F)F)cc1)Cc1cccc2ccoc12.Cl`, the “MIC80 (lowest concentration giving ≥80% growth inhibition)” value (Trichophyton verrucosum) was >64 µg/mL, the survival at 1 µM (Staphylococcus aureus [1]) was 1.2% and the survival at 1 µM (Staphylococcus aureus [2]) was 4.3%. For the same compound, the solubility [3] was 10000 µg/mL, the Activity (Staphylococcus aureus [4]) was “Non-toxic” and the Activity (Staphylococcus aureus [5]) was “Non-toxic”. The Activity (Staphylococcus aureus [6]) was “Non-toxic”, the Activity (Staphylococcus aureus [7]) was “Non-toxic” and the Activity (Staphylococcus aureus [8]) was “Non-toxic”. For the same compound, the Activity (Staphylococcus aureus [9]) was “Non-toxic”, the “fold change (FC)” value (Staphylococcus aureus [10]) was 10 and the “fold change (FC)” value (Staphylococcus aureus [11]) was 5. The “fold change (FC)” value (Staphylococcus aureus [12]) was 30, the “fold change (FC)” value (Staphylococcus aureus [13]) was 20 and the “fold change (FC)” value (Staphylococcus aureus [14]) was 6. The Activity (Staphylococcus aureus [15]) was 0.85 deltalog10CFU, the Activity (Staphylococcus aureus [16]) was 0.71 deltalog10CFU and the Vd [17] was 10.7 L/kg. For the same compound, the “MIC=<80” value [18] was >64 µg/mL and the inhibition [19] was “Active”.
